# Screening results from PubChem BioAssay.
# Measles CPE: compounds protecting cells from measles virus cytopathic effect, primary screen, measles RdRp inhibitor project, single point, MLSMR library, absorbance | Measles virus-infected cells, CPE protection | protection (pct of control), % at 4 µM | actives 1.5% (n = 140,000); in the data active = protection mostly above about 24%, no sharp cut-off; inactive = mostly below about 26%
# BB579 growth dn: growth inhibitors of yeast BB579 in restrictive medium, primary screen, yeast lifespan-shortening project, S. cerevisiae | inhibition, % at 10 µM | OD615, 48 h | actives 0.51% (n = 140,000);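 active = inhibition above a set limit, 3 SD over the mean compound inhibition, cut at about 44% in these data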
#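 Assay system: S. cerevisiae DeaD strain BB579 yeast. Medium: CSMM-D restrictive synthetic medium containing dextrose (glucose). Times: 4 h cell preincubation, 48 h compound exposure, 30 °C humidified. Signal: OD615 turbidity measurement. Benchmarks: positive control amphotericin B 10 µg/mL.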
# RAM inhibit: inhibitors of the yeast RAM network, primary screen, dse1pr::URA3 reporter, 5-FOA selection; AID 868, 2007; actives 1.8% (n = 190,000); inhibition, % at 50 µM; S. cerevisiae dse1pr::URA3 reporter, 5-FOA growth OD615, 2 d; analog-sensitive cbk1-as2 kinase mutant strain;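 active = inhibition above a set limit, 3 SD over mean compound inhibition, cut at about 8.4% in these data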;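 also: 0% = DMSO-only wells with no growth and 100% = 10 µM 1-NA-PP1 full growth; inhibition rescues growth on 5-FOA so higher OD means more RAM inhibition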
# Yeast life ext: compounds extending yeast replicative lifespan, primary screen, S. cerevisiae, OD615; S. cerevisiae growth with nicotinamide; deaD strain in restrictive glucose medium; inhibition of the nicotinamide effect, % at 10 µM; actives 0.68% (n = 130,000);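 active = inhibition above a set limit, placed 3 SD over the median of all compounds, cut at about 26% in these data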;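 also: 0% = nicotinamide-treated wells and 100% = cells grown without nicotinamide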
#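 Measured by: optical density (absorbance) at 615 nm; System: modified budding yeast, DeaD strain; Medium: restrictive CSMM-D dextrose medium; Timing: 4 h preincubation then 48 h treatment at 30 °C.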
# RAM efflux-def: 5-FOA growth of efflux-deficient control yeast, dose response, counter-screen for RAM network inhibitor project, S. cerevisiae, OD615. 1,200 tested, under 10 active. S. cerevisiae efflux-deficient reporter strain, 5-FOA growth OD615, 2 days. max inhibition, %. shares compounds with RAM inhibit. AID 1305, 2008; call rule not given here;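 also: plate controls were vehicle for no effect and reference inhibitor for full effect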
# Numbers without * were called inactive; x = not tested or not shown. Compounds with a hit are over-represented: about 3.8% of the library has one in this group of screens.
SMILES,Measles CPE,BB579 growth dn,RAM inhibit,Yeast life ext,RAM efflux-def
CCc1ccc2c(c1)cc(C)c1nnc(SCC(=O)Nc3cc(OC)c(OC)cc3C(=O)O)n12,x,x,-1,x,x
Cc1ccc(-c2cccc(C(=O)NCCc3ccccc3)n2)c2ccccc12,5,-39,14*,0,6
COCc1c(C(=O)OC)nnn1-c1ccc(C(F)(F)F)cc1[N+](=O)[O-],x,x,1,x,x
COc1ccccc1N1CCN(C(=O)CCCn2nc(C)c([N+](=O)[O-])c2C)CC1,x,x,-1,x,x
Nc1nc(SCC(=O)NCc2ccc(F)cc2)[nH]c(=O)c1NC(=O)c1ccc(Cl)cc1,3,-42,12*,4,1
COc1ccc(CCNC(=O)c2ccc(-c3ccc([N+](=O)[O-])cc3)o2)cc1OC,12,-29,11*,4,2
CCOC(=O)c1ccc(NC(=O)CN2C(=O)CSCC2=O)cc1,28,-14,2,4,x
CCOC(=O)c1cnc(SC)nc1Oc1cccc(NC(=O)c2ccc(C)cc2)c1,3,-52,18*,5,5
C/C=C/c1ccc(OCC(=O)OCc2csc(Nc3ccc(C)cc3)n2)c(OC)c1,16,-9,12*,-2,4
C/C(=N\NC(=S)NCc1ccccc1)c1ccc(C(C)(C)C)cc1,3,26,11*,0,5
COC(=O)c1ccccc1Sc1c(/C=N/OC(=O)c2ccccc2)c(C(F)(F)F)nn1C,7,-7,3,-6,x
O=C1N(c2cccc3ccccc23)C(c2ccccc2)N2CCCN12 (stereo not drawn),20*,-3,2,1,x
CCOC(=O)c1sc(N)c(C(=O)Nc2ccccc2OC)c1C,x,x,4,x,x
C=CCN1C(=O)C(Cc2cccc(C)c2)SC1=Nc1ccc(C(=O)O)cc1 (stereo not drawn),1,-54,15*,-1,1
CCOC(=O)c1sc(NC(=O)CCCn2nc([N+](=O)[O-])cc2C)c(C(=O)OCC)c1C,19,-1,13*,2,2
O=c1ccc(/C=C/c2ccccc2)nn1Cc1ccc(Cl)cc1Cl,5,-107,13*,2,2
O=C(NCc1ccco1)c1cccc(C(F)(F)F)c1,x,x,0,x,x
CC(C)CNC(=O)c1cccc(NC(=O)C(C)Oc2ccccc2)c1 (stereo not drawn),x,x,0,x,x
Cc1cccc(/C=C\c2nc3ccccc3c(=O)[nH]2)c1,9,-46,11*,-7,2
Cn1c(=O)c2c(O)c(Cc3ccccc3)c(=O)[nH]c2n(C)c1=O,17,-19,5,4,x
CCCCn1c(NS(=O)(=O)c2ccc(C)cc2)c(S(=O)(=O)c2ccccc2)c2nc3ccccc3nc21,28,-17,12*,7,12
Cc1ccc(NC(=O)c2cc(N3C(=O)C=CC3=O)ccc2N2CCOCC2)cc1Cl,6,-32,-2,-1,x
Cc1ccc(NC(=S)Nc2ccc(Cl)c(Cl)c2)c(OC(F)F)c1,2,85*,-2,-8,x
CCc1nnc(NC(=O)Nc2ccccc2OC)s1,7,-3,1,-8,x
Cc1nn(Cc2c(Cl)cccc2Cl)c(C)c1NC(=O)Cn1nc([N+](=O)[O-])c(Cl)c1C,19,-18,13*,5,2
SMILES,Measles CPE,BB579 growth dn,RAM inhibit,Yeast life ext,RAM efflux-def
CC(C)CC(=O)Nc1ccc(C(=O)NNC(=S)NC(=O)C2CCCCC2)cc1,5,-9,8.4*,0,x
O=C(Nc1nc(-c2ccccc2)cs1)c1cccs1,1,-14,0,-4,x
C=CCN1C(=O)/C(=C\c2cc(Br)c(OCc3ccccn3)c(OC)c2)SC1=S,x,x,19*,x,2
Cc1ccc(S(=O)(=O)n2nc(-c3ccc(Cl)cc3)nc2NCc2ccco2)cc1,5,-67,15*,1,4
CCOC(=O)NN1C(=O)c2ccccc2NC1c1ccc(OC)cc1OC (stereo not drawn),x,x,-1,x,x
O=C(CN(Cc1cccs1)S(=O)(=O)c1ccc(S(=O)(=O)NC2CCCCC2)cc1)Nc1ccccc1,3,-37,14*,3,1
Cc1nn(C)cc1CN(C)C(=O)CCc1nnc(CCC2CCCCC2)o1,x,x,1,x,x
COc1ccc(S(=O)(=O)NCCSCc2cccc(C)c2)cc1Br,2,-32,12*,-2,1
NNC(=O)c1cccc(COc2ccccc2Br)c1,x,-29,1,-17,x
Cc1cc(C)n(-c2ccc(C(=O)OCC(=O)Nc3ccc(Cl)cc3[N+](=O)[O-])cc2)n1,x,-19,7,-2,x
CCN(CC(=O)Nc1ccc(C)c(F)c1)CC(=O)NC(C)(C)C,x,x,0,x,x
CSc1nc2ccccc2cc1/C=C(\C#N)c1cccc(C)c1,2,-19,13*,-10,5
O=C(O)c1cc(N2N=C(C(F)(F)F)/C(=C/C=C/c3ccco3)C2=O)ccc1Cl,x,x,14*,x,6
CCS(=O)(=O)n1nc(-c2ccccc2)nc1SC,3,-7,2,-8,x
C=CCSc1nnc(CCCCCN2C(=O)c3cccc4cccc(c34)C2=O)o1,5,-47,16*,8,1
O=C1Nc2ccccc2/C1=N\N=C\C1=C(N2CCOCC2)C(=C\c2ccccc2)/CC1,17,-48,13*,-8,5
CCOc1ccc(C(C)=O)cc1CN1C(=O)NC(C)(C2CC2)C1=O (stereo not drawn),x,x,-1,x,x
Cc1ccc(S(=O)(=O)N2c3cc(C)ccc3OCC2C(C)(C)C)cc1 (stereo not drawn),0,-24,13*,-1,4
CC(=O)Nc1ccc(S(=O)(=O)Nc2nc3ccccc3nc2Nc2ccc(S(N)(=O)=O)cc2)cc1,6,-4,8,5,x
CCCNC(=S)Nc1ccc2nc(-c3ccccn3)c(-c3ccccn3)nc2c1,4,-41,-1,-5,x
Oc1ccc2ccccc2c1/C=N/Nc1ccccc1,4,-48,0,18,x
O=C(COC(=O)/C=C/c1ccccc1Cl)NC1CCCCCC1,x,x,4,x,x
COc1ccccc1/C=C1\CCCC2=C1Nc1nnnn1C2c1ccccc1OC (stereo not drawn),4,-32,4,-4,x
O=C1C(=C(c2ccccc2)c2ccccc2)Nc2ccccc21,30,-18,0,5,x
O=C(NCc1ccccn1)c1cc(-c2ccccc2)nc2ccccc12,11,-33,0,1,x
Cn1cccc1/C=C1\SC(=S)N(NC(=O)c2cccc(Cl)c2)C1=O,5,-45,5,7,x
CCCCCCOc1ccc(NC(=O)CC2C(=O)N(CC)C(=S)N2Cc2ccco2)cc1 (stereo not drawn),15,-10,17*,2,3
CCC(=O)Nc1nc(-c2ccc3c(c2)CC(C)N3S(C)(=O)=O)cs1 (stereo not drawn),x,x,1,x,x
